The values below come from PMC3920459 (The Journal of organic chemistry, 2013).

One may read the IC50 as the concentration needed to halve the response being measured.

The subject of data set [1] is HeLa, cervical carcinoma. In words: IC50 determination for adherent cells using SRB, HeLa. It is filed as cell-based, human. The following applies: read-out: IC50 HeLa, 48-hour exposure.
In data set [2] the test system is human cell lines U-937, HeLa, A549, BT549, IMR90. In words: 48-hour cell death panel. The conditions noted are these: for activity against the cell lines of Table 3 (in words): 48-hour exposure, concentrations up to 10 μM. It is filed as cell-based. The essentials:
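Adherent lines seeded at 5,000 (HeLa) or 2,000 (A549, BT549, IMR90) cells/well and attached 2–3 h, in RPMI-1640 or, for IMR90, EMEM, each with 10% FBS. Test compound at 1 nM–10 μM on a half-log scale, in triplicate with 1% DMSO final, for 48 h continuous at 37 °C and 5% CO2. Cells fixed in cold 10% TCA and stained with SRB; dye read at 510 nm. IC50 from ≥3 independent experiments.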

Data set [3] concerns BT549, breast carcinoma. In words: IC50 determination for adherent cells using SRB, BT549. It is filed as cell-based, human. The conditions noted are these: for IC50: read-out: IC50 BT549, SRB.
Data set [4] concerns A549, non-small cell lung carcinoma. In words: IC50 determination for adherent cells using SRB, A549. It is filed as cell-based, human. The conditions noted are these: read-out: IC50 A549, 48-hour exposure.
Data set [5] concerns U-937, lymphoma. The data set is described as follows: IC50 determination for non-adherent cells using MTS, U-937. It is filed as cell-based, human. The conditions noted are these: for IC50: read-out: IC50 U-937, MTS.
The subject of data set [6] is IMR90, immortalized lung fibroblasts. The data set is described as follows: IC50 determination for adherent cells using SRB, IMR90. It is filed as cell-based, human. The conditions noted are these: read-out: IC50 IMR90, 48-hour exposure, immortalized normal cell line.
Data set [7] has as its system human erythrocytes. In words: Hemolysis assay using human erythrocytes. It is filed as cell-based.
The subject of data set [8] is anthropods. The conditions noted are these: cited from earlier work.
Data set [9] relates to U-937 cells. The data set is described as follows: Cell cycle arrest in thymidine-synchronized cells. The conditions noted are these: synchronized U-937 cells, 16 hours. It is filed as cell-based, human.
Data set [10] concerns U-937 cells. In words: Apoptosis with Annexin V-FITC and propidium iodide. The following applies: 21 hours; 4× and 6× the 48-hour IC50. It is filed as cell-based, human.
For data set [11], the system named is multiple tumor cell lines. The conditions noted are these: cited from earlier work.
For data set [12] the following is noted: mice, in vivo; cited from earlier work.
In data set [13] the test system is glycogen synthase kinase-3β. The conditions noted are these: cited from earlier work.
For data set [14], the system named is Jurkat, acute T-cell leukemia. In words: IC50 determination using MTS, Jurkat. It is filed as cell-based, human. The following applies: read-out: IC50 Jurkat, 48-hour.
The test system of data set [15] is Daudi, Burkitt’s lymphoma. In words: IC50 determination using MTS, Daudi. It is filed as cell-based, human. The following applies: read-out: IC50 Daudi, 48-hour.
The test system of data set [16] is CA46, Burkitt’s lymphoma. The data set is described as follows: IC50 determination using MTS, CA46. It is filed as cell-based, human. The following applies: read-out: IC50 CA46, 48-hour.
The test system of data set [17] is HL-60, acute promyelocytic leukemia. In words: IC50 determination using MTS, HL-60. It is filed as cell-based, human. The following applies: read-out: IC50 HL-60, 48-hour.
The test system of data set [18] is cells. The conditions noted are these: cited from earlier work.
Data set [19] has as its system CEM, acute lymphoblastic leukemia. The data set is described as follows: IC50 determination using MTS, CEM. The conditions noted are these: read-out: IC50 CEM, 48-hour. It is filed as cell-based, human.
Data set [20] relates to tubulin dynamics in HeLa cells. The data set is described as follows: Tubulin confocal microscopy. The conditions noted are these: 16 hours. It is filed as cell-based, human.
Data set [21] deals with U-937 cells. In words: Western blot analysis of procaspase-3 and PARP-1 cleavage. It is filed as cell-based, human. The conditions noted are these: 24 hours; 2×, 4×, 6× the 48-hour IC50.

Entries after “also recorded” stand apart in the source; their conditions may differ.

On to `COC1NC(=O)c2ccc(Br)n2C1Cc1c[nH]c(=O)n1C` (single isomer, unassigned; (+)) [(+)-39, (+)-O-methyl-pre-agelastatin A], for which the IC50 in data set [1], in data set [3] (48-hour exposure), in data set [4], in data set [5] (48-hour exposure) and in data set [6] was over 10 µM throughout. The “activity against the cell lines of Table 3 (in words)” value (from here on “activity against the cell lines”) in data set [2] is given as “none”.
In the case of `COC1NC(=O)c2ccc(Br)n2C1Cc1c[nH]c(=O)[nH]1` (single isomer, unassigned; (+)) [(+)-53, (+)-O-methyl-pre-agelastatin D], the IC50 in [1], in data set [3] (48-hour exposure), in data set [4], in data set [5] (48-hour exposure) and in data set [6] was over 10 µM throughout. The “activity against the cell lines” value in data set [2] is “none”.
Take `CN1C(=O)N[C@H]2[C@@H]3NC(=O)c4ccc(Br)n4[C@@H]3C[C@]21O` [(−)-1, (−)-agelastatin A]: the IC50 in data set [1] was determined as 0.708 ± 0.09 µM; in data set [3] (48-hour exposure) it was 0.278 ± 0.076 µM; in data set [4], 1.05 ± 0.14 µM; in data set [5] (48-hour exposure), 0.067 ± 0.003 µM; in data set [6] it was 1.11 ± 0.35 µM; in data set [14] it was 0.074 ± 0.007 µM. Besides, the IC50 in data set [15] is 0.02 ± 0.003 µM; in data set [16], 0.187 ± 0.071 µM; in [17] it was 0.138 ± 0.066 µM; in data set [19], 0.02 ± 0.002 µM. In addition, in data set [7] (hemolysis after 2 h), the “concentration without effect on normal red blood cells” value was over 333 µM. The “hemolytic activity (nonspecific hemolysis of red blood cells)” value in [7] (tested at 333 μM, 2 h) is on record as “none”. In data set [2], the “activity against the cell lines” value was “highest potency in all cell lines tested”. Moreover, the toxicity towards anthropods entry in data set [8] is “exhibits toxicity”. For the same compound, the cell cycle arrest result in [9] is reported as “dose-dependent G2/M cell cycle arrest”; in [18] it was “arrest in the G2/M-phase of the cell cycle”. Also, the “phosphatidylserine exposure / PI inclusion (apoptosis)” value in data set [10] is “induced dose-dependent apoptosis”. Besides, in [11], the “anti-neoplastic activity against multiple tumor cell lines” value is “modest anti-neoplastic activity”. In addition, the “penetration into CNS compartments” value in data set [12] is on record as “able to penetrate into CNS compartments”. Further, the “inhibition of glycogen synthase kinase-3β” value in data set [13] was “moderately inhibits”. The “enhanced activity in BT549 relative to the other cell lines” value in [3] (48-hour IC50 comparison) came out at 4 ×. Also, in data set [5] (48-hour IC50 comparison), the “enhanced activity in U-937 relative to the other cell lines” value worked out at 20 ×. Moreover, the “tubulin fluorescence (tubulin dynamics within cells)” value (shortened to “tubulin fluorescence”) in data set [20] is on record as “no change in tubulin fluorescence”. Further, the “activation of procaspase-3 to caspase-3 and cleavage of PARP-1” value in data set [21] was “induced dose-dependent activation of procaspase-3 to active caspase-3, and cleavage of PARP-1”.
For `CN1C(=O)N[C@@]2(O)[C@@H]3NC(=O)c4ccc(Br)n4[C@@H]3C[C@@]12O` [(−)-3, (−)-agelastatin C], the IC50 in data set [1] is over 10 µM; in [3] (48-hour exposure), over 10 µM; in [4] it was over 10 µM; in data set [5] (48-hour exposure), over 10 µM; in [6] it was over 10 µM; in [14], 5.31 ± 0.35 µM. Moreover, the IC50 in [15] is 7.2 ± 2.9 µM; in data set [16], over 10 µM; in data set [17], over 10 µM; in [19] it was 2.1 ± 1.3 µM. Besides, in data set [2], the “activity against the cell lines” value is “no activity; also recorded: completely abolishes activity”.
Turning to `O=C1N[C@H]2[C@@H]3NC(=O)c4ccc(Br)n4[C@@H]3C[C@@]2(O)N1` [(−)-4, (−)-agelastatin D], the IC50 in data set [1] was 1 ± 0.2 µM; in data set [3] (48-hour exposure) it was 0.631 ± 0.082 µM; in [4], 0.92 ± 0.16 µM; in data set [5] (48-hour exposure) it was 0.24 ± 0.033 µM; in data set [6], 2.75 ± 0.6 µM; in data set [14] it was 0.21 ± 0.063 µM. The IC50 in data set [15] turned out to be 0.202 ± 0.015 µM; in data set [16], 0.46 ± 0.24 µM; in [17], 0.54 ± 0.12 µM; in data set [19], 0.074 ± 0.025 µM. Moreover, the cell cycle arrest result in data set [9] is on record as “dose-dependent G2/M cell cycle arrest”. Further, in data set [10], the “phosphatidylserine exposure / PI inclusion (apoptosis)” value was “induced dose-dependent apoptosis”. Moreover, the “activity against BT549 cells (in words)” value in data set [3] (48-hour exposure) is “modest activity”. In addition, in [5] (48-hour exposure), the “activity against U-937 cells (in words)” value is given as “reasonable activity”. Also, in [20], the “tubulin fluorescence” value is reported as “no change in tubulin fluorescence”. Besides, the “activation of procaspase-3 to caspase-3 and cleavage of PARP-1” value in [21] was “induced dose-dependent activation of procaspase-3 to active caspase-3, and cleavage of PARP-1”.
As to `CO[C@@]12C[C@@H]3[C@@H](NC(=O)c4ccc(Br)n43)[C@@H]1NC(=O)N2C` [(−)-5, (−)-agelastatin E], the IC50 in [1] is 8.6 ± 0.81 µM; in data set [3] (48-hour exposure), 6.9 ± 2.5 µM; in [4] it was over 10 µM; in data set [5] (48-hour exposure), 2.56 ± 0.13 µM; in data set [6] it was over 10 µM; in data set [14] it was 1.5 ± 0.33 µM. Besides, the IC50 in data set [15] amounted to 1.41 ± 0.53 µM; in [16], 2.45 ± 0.95 µM; in data set [17], 4.6 ± 3.6 µM; in [19], 0.83 ± 0.37 µM. For the same compound, the “activity against the cell lines” value in data set [2] is “weak activity”. Moreover, in data set [2] (comparison of 48-hour IC50 values), the “reduction in anticancer potency relative to (−)-agelastatin A (1)” value is recorded as over 10 fold.
For `O=C1N[C@H]2[C@@H]3NC(=O)c4cc(Br)c(Br)n4[C@@H]3C[C@@]2(O)N1` [(−)-6, (−)-agelastatin F], the IC50 in data set [1], in [3] (48-hour exposure), in data set [4], in data set [5] (48-hour exposure), in [6] and in [14] was over 10 µM each time. The IC50 in [15], in [16], in [17] and in data set [19] was over 10 µM each time. In addition, the “activity against the cell lines” value in data set [2] was “no activity”.
Regarding `CC(=O)O[C@H]1C(=O)[C@@]2(C)[C@H]([C@H](OC(=O)c3ccccc3)[C@]3(O)C[C@H](OC(=O)[C@H](O)[C@@H](NC(=O)c4ccccc4)c4ccccc4)C(C)=C1C3(C)C)[C@]1(OC(C)=O)CO[C@@H]1C[C@@H]2O` [Taxol, reference compound], the “tubulin fluorescence” value in data set [20] was “heightened”.
For “(−)-O-methyl-di-epi-agelastatin A [(−)-50]”, the IC50 in data set [1], in [3] (48-hour exposure), in data set [4], in data set [5] (48-hour exposure) and in data set [6] was over 10 µM each time. Besides, the “activity against the cell lines” value in data set [2] is recorded as “none”.
On to (−)-agelastatin B [(−)-2], for which the IC50 in data set [1] is 4.8 ± 1.2 µM; in data set [3] (48-hour exposure), 4.8 ± 1.1 µM; in data set [4] it was over 10 µM; in data set [5] (48-hour exposure), 1.06 ± 0.16 µM; in [6], over 10 µM; in data set [14] it was 0.75 ± 0.44 µM. Besides, the IC50 in data set [15] came out at 0.46 ± 0.28 µM; in data set [16], 1.07 ± 0.42 µM; in [17], 2.4 ± 1 µM; in [19] it was 0.29 ± 0.2 µM. The “activity against the cell lines” value in data set [2] is recorded as “weak activity”.
On to (−)-dehydroagelastatin A [(−)-51], for which the IC50 in data set [1], in data set [3] (48-hour exposure), in data set [4], in [5] (48-hour exposure) and in data set [6] was over 10 µM each time. In addition, the “activity against the cell lines” value in data set [2] is “none”.
Consider (−)-di-epi-agelastatin C [(−)-52], for which the IC50 in [1], in [3] (48-hour exposure), in [4], in data set [5] (48-hour exposure) and in [6] was over 10 µM each time. For the same compound, the “activity against the cell lines” value in data set [2] is “none”.
